Experimental data pooled from the literature.
Target: Misshapen-like kinase 1 (MINK1, Homo sapiens, UniProt Q8N4C8)

| SMILES | test | setting | endpoint | result |
| --- | --- | --- | --- | --- |
| Cn1cc(-c2cccc(N3CCc4c(sc5c4CC(C)(C)C5)C3=O)c2CO)cc(Nc2ccncn2)c1=O | enzyme activity, inhibitor | 1 µM | inhibition | 11% |
| Cn1cncc1[C@@](O)(COc1ccc(C#N)cc1-c1ccc(OC(F)(F)F)cc1)c1ccc(C#N)cc1 | cell-free assay, competition with immobilised ligand | 1 µM | remaining binding | 100% |
| O=c1[nH]c2ccccc2n1C1CCN(Cc2ccc(-c3[nH]c4cc5ncnc5cc4nc3-c3ccccc3)cc2)CC1 | cell-free assay | 0.5 µM | remaining signal | 103% |
| Nc1ncc(-c2nc(N3CCOCC3)nc(N3CCOCC3)n2)c(C(F)F)n1 | binding, competition with immobilised ligand | 10 µM | remaining binding | 66% |
| Cc1nn(C)cc1-c1nc2c(N3CCN(Cc4ccc(Cl)cc4)CC3)c(Cl)cnc2[nH]1 | binding, competition with immobilised ligand | 1 µM | remaining binding | 84% |
| Cn1cc(-c2cc(F)cc(N3CCn4c(cc5c4CCCC5)C3=O)c2CO)cc(Nc2ccc(N3CCN(C4COC4)CC3)cn2)c1=O | enzyme activity, inhibitor | 0.1 µM | inhibition | 12% |
| C#Cc1n[nH]c2c(-c3cn([C@@H](C)c4ccccc4)c(=O)[nH]c3=O)cc(F)cc12 | enzyme activity, inhibitor | 0.1 µM | inhibition | 2% |
| CC(C)(C)c1cc(C=C(C#N)C#N)cc(Br)c1O | enzyme activity, inhibitor | 0.5 µM | remaining activity | 111% |
| N#CC1(c2ccccn2)CCN(Cc2cc(C(=O)O)c(=O)n3ccccc23)CC1 | cell-free assay, competition with immobilised ligand | 1 µM | remaining binding | 92% |
| C#Cc1n[nH]c2c(-c3cn([C@@H](C)c4ccccn4)c(=O)[nH]c3=O)cc(F)cc12 | enzyme activity, inhibitor | 0.1 µM | inhibition | 5.6% |
